GPR7 antagonist: human neuropeptides B/W receptor 1 antagonism; P48145; GPR7-expressing cells, fluorescence antagonist assay; inhibition, % at 4.4 µM; 290,000 tested, 1.1% active; AID 1861; in the data active means inhibition above about 16%, passing the limit was not always enough;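 further: cells stimulated with the agonist NPW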
Target sequence (P48145 whole entry, looked up): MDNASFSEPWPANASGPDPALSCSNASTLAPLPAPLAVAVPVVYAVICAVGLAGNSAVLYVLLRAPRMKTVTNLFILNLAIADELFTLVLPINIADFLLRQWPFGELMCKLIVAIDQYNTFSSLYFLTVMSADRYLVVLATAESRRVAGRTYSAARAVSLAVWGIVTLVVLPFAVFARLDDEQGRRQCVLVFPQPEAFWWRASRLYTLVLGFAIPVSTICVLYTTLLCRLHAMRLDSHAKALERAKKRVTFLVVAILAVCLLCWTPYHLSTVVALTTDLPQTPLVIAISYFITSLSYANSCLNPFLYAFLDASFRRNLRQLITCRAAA
OX1R antag-1: blocks the human orexin 1 receptor | O43613 | CHO/OX1R cells, Fluo-8 calcium fluorescence, orexin A | inhibition, % at 5 µM | 330,000 tested, 0.43% active;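 active means inhibition above its plate's threshold, mean inhibition of all tested compounds on the plate plus 3 SD, cut at about 37% in these data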
TAAR1 agonist: agonists of human TAAR1; Q96RJ0; CHO RD-HGA16 TAAR1, Fluo-8 calcium fluorescence; vehicle wells 0%, saturating PEA agonist 100%; activation, % at 3 µM; 360,000 tested, 0.99% active;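 active means activation above the mean activation of all test compounds in the run plus 3 SD, cut at about 38% in these data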
Target sequence (Q96RJ0 whole entry, looked up): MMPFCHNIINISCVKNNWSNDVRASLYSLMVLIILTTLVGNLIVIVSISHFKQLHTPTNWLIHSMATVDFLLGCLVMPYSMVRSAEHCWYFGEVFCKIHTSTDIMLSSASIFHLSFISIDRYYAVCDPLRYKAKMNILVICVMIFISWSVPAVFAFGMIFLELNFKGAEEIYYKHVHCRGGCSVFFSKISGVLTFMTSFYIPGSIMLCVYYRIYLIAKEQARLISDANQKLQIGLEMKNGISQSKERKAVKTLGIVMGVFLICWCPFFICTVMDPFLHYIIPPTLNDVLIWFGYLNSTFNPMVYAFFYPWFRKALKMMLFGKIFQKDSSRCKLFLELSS
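Assay system: CHO-derived RD-HGA16 cells with stable Gα16 and human TAAR1; timing: 17-24 h seeding, 75 min 37 °C dye, 30 min RT; read-out: % activation from peak over basal fluorescence ratio, DMSO-to-PEA scaled; measured by: kinetic Fluo-8 calcium fluorescence; benchmarks: low control DMSO, high control PEA (EC100); doses: 3 µM single concentration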
OX1R antag-2: OX1R (human) antagonism; OX1R-expressing cells, FRET antagonist read-out; 330,000 tested, 1.8% active; inhibition, % at 6.6 µM; O43613; AID 485270; in the data active means inhibition mostly above about 38%, no sharp cut-off; inactive means mostly below about 40%
TAAR1 antagonist: human TAAR1 antagonism; CHO RD-HGA16 TAAR1, Fluo-8 calcium fluorescence, antagonist; inhibition, % at 3 µM; Q96RJ0; 360,000 tested, 1.5% active;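 active means inhibition above a per-plate cutoff, the mean inhibition of test compounds on that plate plus 3 SD, cut at about 49% in these data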
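Test system: hTAAR1-expressing CHO RD-HGA16 cells, Gα16-coupled; Probe or stimulus: EC80 β-phenethylamine stimulus; Compound dosing: single nominal final test compound concentration of 3 µM; Timing: 140 s kinetic read after compound, 140 s after agonist; Signal: Fluo-8 calcium-sensitive fluorescence; Measure: % inhibition of agonist calcium response; Controls: DMSO and EC80 PEA controls.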
CHO parental Ca: counter-screen: ATP calcium response change in parental CHO cells; parental CHO-K1, ATP-induced calcium, Fluo-8 fluorescence; inhibition, % at 5.6 µM; 330,000 tested, 0.63% active; AID 463079;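 active means inhibition above that plate's mean sample inhibition plus 3 SD, cut at about 26% in these data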
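material = parental CHO cells | also added = ATP as calcium-mobilizing challenge | dosing = single point at 5.6 µM | detection = intracellular calcium via Fluo-8 no-wash fluorescent dye | read-out = % inhibition | benchmarks = low control ATP plus DMSO, high control DMSO only | repeats = one well per compound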
A number is an active result; i = inactive; nt = no result given. Compounds with a hit are over-represented: about 4.5% of the library has one in this group of screens.

SMILES	GPR7 antagonist	OX1R antag-1	TAAR1 agonist	OX1R antag-2	TAAR1 antagonist	CHO parental Ca
CCc1nc2c(OCc3ccc(C(F)(F)F)cc3)cccn2c1N(C=O)Cc1ccc(OC)cc1	nt	nt	i	nt	i	nt
COc1ccc(C=NNC(=S)NC23CC4CC(CC(C4)C2)C3)cc1OC	nt	nt	i	nt	i	nt
Cc1ccc(S(=O)(=O)N2CC(O)C[C@H]2C(=O)OCC(=O)N2CCN(c3ccc(F)cc3)CC2)cc1C (stereo partly specified)	nt	nt	i	nt	i	nt
COc1ccc(S(=O)(=O)NC(C(=O)OCC(=O)Nc2ccc(N3CCOCC3)cc2)C(C)C)cc1 (stereo unspecified)	nt	nt	i	nt	i	nt
CC(=NNc1cc(C)c2cc(C)ccc2n1)c1ccccn1	nt	nt	i	nt	i	nt
Cc1cc(F)ccc1S(=O)(=O)Nc1ccccc1C(=O)Nc1ccc2[nH]c(=O)[nH]c2c1	i	i	i	i	i	i
O=C(NC1CCCCC1)c1cccc2c1C(=O)c1ccc(N3CCCC3)cc1S2(=O)=O	nt	i	i	i	59	i
Oc1ccc(C23CCCC2C2(CCCC2)c2ccc(O)cc2O3)c(O)c1 (stereo unspecified)	nt	110.2	70.8	i	99.0	75.1
CCOC(=O)c1ccc(NC(=O)CCc2nc(-c3ccc(C)cc3)no2)cc1	i	i	i	i	i	32.8
CCN1CCN(c2nc(SC)nc3sc4c(c23)CC(C)(C)OC4)CC1	i	nt	i	nt	i	nt
CCOC(=O)C1CCCN(c2c(N3CCc4ccccc4C3)c(=O)c2=O)C1 (stereo unspecified)	21.8	nt	nt	nt	nt	nt
O=C(CN1CCOCC1)NCc1ccccc1Cl	i	i	i	i	i	i
CCCn1c(=O)[nH]c(=O)c2c1nc(-c1cc([N+](=O)[O-])ccc1Cl)n2CCOC	i	i	i	41	i	i
CC(C)(C)NC(=O)C1CCN(C(=O)c2ccc(Br)cc2)CC1	i	i	i	i	i	i
O=C(Nc1ccc(Cl)cc1)C1C2CCC3C(CCC21)C3(Cl)Cl (stereo unspecified)	i	nt	i	nt	56	nt
O=C(Nc1ccc(NC(=O)c2ccco2)cc1)c1ccco1	i	i	i	i	i	i
COCCN(C(=O)c1ccc(N(C)S(=O)(=O)c2ccc(C)cc2)cc1)c1c(N)n(CC(C)C)c(=O)[nH]c1=O	nt	nt	i	nt	i	nt
CCN(CC)c1ccc(/C=N/O)cc1	i	i	i	i	i	i
COc1ccc(N2CCN(C(=O)CSc3nnc(C)c(=O)[nH]3)CC2)cc1	i	i	i	i	i	36.7
Cc1c(NC(=O)C2CCCN2S(=O)(=O)c2cccc3nsnc23)cccc1C(=O)O (stereo unspecified)	i	i	i	48.2	i	i
C=CCSc1nnc(-c2cc3c(-c4ccccc4)nn(C)c3s2)n1C	i	i	i	75	i	i
CC(=O)Oc1ccc2oc(/C=C/N(C)C)c([N+](=O)[O-])c2c1	i	i	i	50.3	i	i
CCOc1c(O)ccc(/C=C2\SC(=S)NC2=O)c1[N+](=O)[O-]	i	i	i	50	i	i
Cc1ccc(Cn2cccc(NC(=O)NC3CCCCC3)c2=O)cc1	i	i	i	i	i	i
CN(c1ccccc1)S(=O)(=O)c1cccc(NC(=O)CCNC(=O)c2ccccc2)c1	nt	i	i	i	53.8	i
SMILES	GPR7 antagonist	OX1R antag-1	TAAR1 agonist	OX1R antag-2	TAAR1 antagonist	CHO parental Ca
CN(C)c1ccc2nc3ccc(=[N+](C)C)cc-3sc2c1	i	i	i	59	i	i
CC(=O)OC[C@]12CC[C@H]3[C@@](C)(CC[C@H]4C(C)(C)CCC[C@]34C)[C@@H]1CC(C1=CC(=O)OC1O)O2 (stereo partly specified)	nt	nt	i	nt	60.4	nt
C=CCC[C@H](Cc1ccc(F)cc1)C(=O)OC[C@@H](Cc1c[nH]c2ccccc12)NC(=O)[C@@H](CC=C)CC(=O)N(CCO)Cc1ccccc1	nt	i	i	i	51.0	i
Cc1ccc2cccc(OCc3cccc([N+](=O)[O-])c3)c2n1	i	i	i	i	i	i
CCOC(=O)C1=C(C(=O)OCC)C2N(Cc3ccc(C(F)(F)F)cc3)c3ccccc3[C@@]23C[C@@H](C(=O)OC)N(S(=O)(=O)c2cccs2)C3=N1 (stereo partly specified)	nt	nt	i	nt	i	nt
O=C(Nc1ccc2c(c1)OCO2)c1cc(-c2ccc(O)cc2)on1	i	i	i	i	i	39
Cc1ccc(Oc2ncccc2N)c2c1CCC2	19	i	i	i	i	i
C/C(=N\NC(=O)c1nnn(-c2nonc2N)c1C)c1ccc(-c2ccccc2)cc1	19.7	i	i	i	i	i
O=C(CNCc1ccccc1Cl)Nc1cc(S(=O)(=O)N2CCOCC2)ccc1Cl	nt	i	i	i	i	i
CC(=O)c1cccc(NC(=O)CCNS(=O)(=O)c2cccc3nsnc23)c1	i	i	i	58.4	i	i
O=C(Nc1ccn(Cc2ccccc2F)n1)c1ccc(COc2ccccc2Cl)cc1	i	i	i	i	54.9	i
N#Cc1c(-c2ccccc2)cc2nc3ccccc3n2c1N	i	i	i	i	i	i
CC1CCN(c2ccc3c(c2)S(=O)(=O)c2cccc(C(=O)NC4CCCCC4)c2C3=O)CC1	nt	i	41	i	71	i
O=C(NNC(=O)c1ccccc1OCc1ccccc1)c1ccccc1F	i	i	i	i	i	i
Cc1oc(-c2cccc(Cl)c2)nc1CS(=O)(=O)CC(=O)NCc1ccco1	i	i	i	i	i	i
CC(C)(C)n1ncc2c(=O)n(Cc3cccc(Cn4cnc5c(cnn5C(C)(C)C)c4=O)c3F)cnc21	nt	64	i	i	i	62
COc1ccc(OCCSc2nc3ccccc3n2CCC(=O)O)cc1	i	i	i	54	i	i
N#C/C(=C(/O)c1ccc2c(c1)OCO2)c1nc2cc(C(F)(F)F)ccc2s1	i	i	i	58.3	i	i
CCN1C(=O)CC(C(=O)Nc2ccc(F)cc2)SC1=Nc1ccc2c(c1)OCO2 (stereo unspecified)	i	i	i	i	51.9	i
CCc1ccc(-c2cc(C)no2)cc1S(=O)(=O)NCCc1ccc(OC)c(OC)c1	i	i	i	42.8	i	i
CCCCC(=O)NNC(=O)N1c2ccccc2Sc2ccccc21	i	i	i	i	i	i
CCOC(=O)C1CCCN(c2ncnc3c2oc2ccccc23)C1 (stereo unspecified)	i	55.3	i	89.5	i	40.2
Cc1[nH]c2ccccc2c1N=Nc1ccccc1C(=O)O	i	i	i	i	i	i
Cc1nc(NC(=O)c2ccccc2)sc1-c1csc(NCc2ccco2)n1	i	i	nt	53	nt	i
CN=c1scc(-c2ccc(OC)cc2)n1/N=C(\C)c1cccnc1	i	i	i	i	i	i
SMILES	GPR7 antagonist	OX1R antag-1	TAAR1 agonist	OX1R antag-2	TAAR1 antagonist	CHO parental Ca
COc1ccc(S(=O)(=O)N(C)CC(=O)Nc2ccc(C(F)(F)F)cc2)cc1Cl	i	i	i	i	i	32
Cc1ccsc1C(C(=O)NC(C)(C)C)N(Cc1ccco1)C(=O)c1csnn1 (stereo unspecified)	i	i	i	i	i	i
COC(=O)c1[nH]c2c(c1C)C(=O)CC(c1ccccc1)C2 (stereo unspecified)	i	i	i	i	i	i
CCn1c2ccccc2c2cc(NC(=O)CSc3nnc(-c4ccccc4OC)n3N)ccc21	i	i	i	55.9	i	i
Cc1cc(C(=O)CSc2nc3ccc(Cl)cc3[nH]2)c(C)n1Cc1ccco1	nt	i	i	45.4	i	i
Cc1nc(NC(=O)c2oc3ccccc3c2C)sc1C(=O)N(C)C	i	i	i	54	i	i
O=C(NCc1ccccc1)C(Cc1ccccc1)NS(=O)(=O)c1cccc2nsnc12 (stereo unspecified)	i	i	i	i	i	i

Assay outcomes deposited in PubChem by The Scripps Research Institute Molecular Screening Center.
